From ChEMBL document CHEMBL1141748, “Nocardimicins A, B, C, D, E, and F, siderophores with muscarinic M3 receptor inhibiting activity from Nocardia sp. TP-A0674” (J Nat Prod, 2005)

How the values were obtained:
[1] = biological target: Muscarinic acetylcholine receptor M3 (Homo sapiens, UniProt P20309); assay: Displacement of [3H]NMS from human muscarinic M3 receptor expressed in insect Sf9 cells
Method in brief: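 Competition binding used Sf9 membranes stably expressing human M3, incubated with 0.29 nM [3H]-NMS (assay Kd 0.078 nM, Bmax 3.2 pmol/mg protein) in 50 mM Tris-HCl, 10 mM MgCl2, 1 mM EDTA, pH 7.4, 25 °C, 1 h. Nonspecific binding was set with 1 µM atropine. IC50 was taken from competition curves and converted to apparent Ki by Cheng-Prusoff.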

[2] = biological target: T1, Muscarinic acetylcholine receptor M1 (Homo sapiens, UniProt P11229); assay: Binding affinity to human muscarinic M1 receptor expressed in insect Sf9 cells
T1 sequence (P11229 whole entry): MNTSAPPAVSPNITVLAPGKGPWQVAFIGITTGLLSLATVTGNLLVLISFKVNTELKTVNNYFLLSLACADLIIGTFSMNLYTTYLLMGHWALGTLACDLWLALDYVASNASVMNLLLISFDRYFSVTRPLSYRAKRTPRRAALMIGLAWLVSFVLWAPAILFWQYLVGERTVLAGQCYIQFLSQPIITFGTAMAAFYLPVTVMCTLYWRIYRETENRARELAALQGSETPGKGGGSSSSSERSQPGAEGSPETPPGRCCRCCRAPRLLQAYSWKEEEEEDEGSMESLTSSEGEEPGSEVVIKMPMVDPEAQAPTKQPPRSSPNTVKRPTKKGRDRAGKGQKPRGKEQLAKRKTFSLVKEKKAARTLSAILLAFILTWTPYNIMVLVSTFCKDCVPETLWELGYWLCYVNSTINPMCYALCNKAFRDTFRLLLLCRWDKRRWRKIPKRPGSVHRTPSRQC
Method in brief: (§1)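 Membranes from Sf9 insect cells stably expressing the human receptor were incubated with 0.29 nM [3H]-NMS in 50 mM Tris-HCl, 10 mM MgCl2, 1 mM EDTA, pH 7.4, for 1 h at 25 °C. Nonspecific binding was defined with 1 µM atropine. IC50 was taken from competition curves and converted to apparent Ki by Cheng-Prusoff.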

[3] = biological target: T2, Muscarinic acetylcholine receptor M4 (Homo sapiens, UniProt P08173); assay: Binding affinity to human muscarinic M4 receptor expressed in insect Sf9 cells; method in brief: as §1
T2 sequence (P08173 whole entry): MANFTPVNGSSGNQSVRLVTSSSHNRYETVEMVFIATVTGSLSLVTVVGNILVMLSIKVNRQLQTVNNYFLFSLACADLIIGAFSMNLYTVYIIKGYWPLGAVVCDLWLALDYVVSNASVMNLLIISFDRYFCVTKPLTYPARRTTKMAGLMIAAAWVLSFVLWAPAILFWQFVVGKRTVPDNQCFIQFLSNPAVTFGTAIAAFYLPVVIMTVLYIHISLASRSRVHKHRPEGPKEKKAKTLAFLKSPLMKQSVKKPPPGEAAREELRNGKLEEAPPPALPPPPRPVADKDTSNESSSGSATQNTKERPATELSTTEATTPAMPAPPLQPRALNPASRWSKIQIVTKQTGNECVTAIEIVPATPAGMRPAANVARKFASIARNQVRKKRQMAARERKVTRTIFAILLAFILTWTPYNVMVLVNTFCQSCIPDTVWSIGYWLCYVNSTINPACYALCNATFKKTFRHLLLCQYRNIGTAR

[4] = biological target: T3, Muscarinic acetylcholine receptor M2 (Homo sapiens, UniProt P08172); assay: Binding affinity to human muscarinic M2 receptor expressed in insect Sf9 cells; method in brief: as §1
T3 sequence (P08172 whole entry): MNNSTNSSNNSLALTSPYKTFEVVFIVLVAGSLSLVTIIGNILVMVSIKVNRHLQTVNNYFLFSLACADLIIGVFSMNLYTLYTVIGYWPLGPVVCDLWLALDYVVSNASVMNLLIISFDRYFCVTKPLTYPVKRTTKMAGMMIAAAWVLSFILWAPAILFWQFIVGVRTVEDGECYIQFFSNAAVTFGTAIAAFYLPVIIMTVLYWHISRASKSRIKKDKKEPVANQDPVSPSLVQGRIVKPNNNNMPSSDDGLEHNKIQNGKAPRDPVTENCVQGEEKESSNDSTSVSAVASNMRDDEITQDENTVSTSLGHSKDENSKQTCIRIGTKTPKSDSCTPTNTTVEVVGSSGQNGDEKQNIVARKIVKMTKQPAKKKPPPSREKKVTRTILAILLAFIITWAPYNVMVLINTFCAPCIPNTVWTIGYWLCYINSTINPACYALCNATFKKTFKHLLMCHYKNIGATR

[5] = biological target: T4, Muscarinic acetylcholine receptor M5 (Homo sapiens, UniProt P08912); assay: Binding affinity to human muscarinic M5 receptor expressed in insect Sf9 cells; method in brief: as §1
T4 sequence (P08912 whole entry): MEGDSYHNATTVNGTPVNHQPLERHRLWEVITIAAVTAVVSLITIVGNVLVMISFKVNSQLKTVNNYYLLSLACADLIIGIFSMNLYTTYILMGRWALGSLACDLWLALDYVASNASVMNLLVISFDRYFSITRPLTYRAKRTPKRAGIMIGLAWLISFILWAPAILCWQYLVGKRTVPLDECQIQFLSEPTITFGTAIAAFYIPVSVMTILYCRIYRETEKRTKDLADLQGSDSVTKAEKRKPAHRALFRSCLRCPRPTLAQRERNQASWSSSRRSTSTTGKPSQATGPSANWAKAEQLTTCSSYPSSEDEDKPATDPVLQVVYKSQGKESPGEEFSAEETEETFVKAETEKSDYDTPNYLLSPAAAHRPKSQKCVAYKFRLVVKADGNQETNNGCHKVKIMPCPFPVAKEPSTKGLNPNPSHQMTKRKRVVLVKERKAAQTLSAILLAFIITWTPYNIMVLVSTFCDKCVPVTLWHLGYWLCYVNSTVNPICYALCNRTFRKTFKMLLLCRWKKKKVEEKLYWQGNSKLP

Muscarinic acetylcholine receptor M3, sequence (P20309 whole entry): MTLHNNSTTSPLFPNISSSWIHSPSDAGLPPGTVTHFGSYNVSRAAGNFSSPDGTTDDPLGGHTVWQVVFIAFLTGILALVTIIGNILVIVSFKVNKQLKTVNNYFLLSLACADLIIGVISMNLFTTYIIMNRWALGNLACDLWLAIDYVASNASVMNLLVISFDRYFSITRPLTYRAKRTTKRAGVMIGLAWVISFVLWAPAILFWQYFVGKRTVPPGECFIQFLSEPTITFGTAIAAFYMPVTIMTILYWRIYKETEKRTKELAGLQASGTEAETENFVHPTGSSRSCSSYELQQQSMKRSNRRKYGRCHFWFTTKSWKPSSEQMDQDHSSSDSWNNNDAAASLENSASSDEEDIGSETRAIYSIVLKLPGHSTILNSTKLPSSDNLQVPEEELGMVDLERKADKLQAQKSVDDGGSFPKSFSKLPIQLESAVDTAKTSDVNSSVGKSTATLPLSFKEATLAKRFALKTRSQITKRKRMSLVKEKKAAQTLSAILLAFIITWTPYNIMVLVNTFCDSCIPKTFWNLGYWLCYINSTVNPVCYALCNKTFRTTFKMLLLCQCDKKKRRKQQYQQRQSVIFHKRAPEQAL

Compound	IC50 [1] [µM]	Ki [1] [µM]	other results
CCCCCCCCCC(OC(=O)C(CCCCN(O)C(C)=O)NC(=O)c1coc(-c2ccccc2O)n1)C(C)C(=O)NC1CCCCN(O)C1=O (stereo not given) [NOCARDIMICIN A]	5.89	1.25	–
CCCCCCCCCCCC(OC(=O)C(CCCCN(O)C(C)=O)NC(=O)c1coc(-c2ccccc2O)n1)C(C)C(=O)NC1CCCCN(O)C1=O (stereo not given) [NOCARDIMICIN B]	0.63	0.13	IC50 [2]: 2.03 µM; Ki [2]: 0.49 µM; IC50 [3]: 1.04 µM; Ki [3]: 0.14 µM; IC50 [4]: 1.78 µM; Ki [4]: 0.63 µM; IC50 [5]: 1.64 µM; Ki [5]: 1.18 µM

More lines, main results first:

IC50 [1] [µM]	Ki [1] [µM]	Compound	other results
4.56	0.97	CCCCCCCCCCCCCC(OC(=O)C(CCCCN(O)C(C)=O)NC(=O)c1coc(-c2ccccc2O)n1)C(C)C(=O)NC1CCCCNC1=O (stereo not given) [NOCCARDIMICIN E]	–
1.1	0.23	CCCCCCCCCCCCCC(OC(=O)C(CCCCN(O)C(C)=O)NC(=O)c1coc(-c2ccccc2O)n1)C(C)C(=O)NC1CCCCN(O)C1=O (stereo not given) [NOCARDIMICIN D]	–
6.29	1.33	CCCCCCCCCCCCCCCC(OC(=O)C(CCCCN(O)C(C)=O)NC(=O)c1coc(-c2ccccc2O)n1)C(C)C(=O)NC1CCCCN(O)C1=O (stereo not given) [NOCARDIMICIN F]	–
4.7	1	CCCCCCCCCCCC(OC(=O)C(CCCCN(O)C(C)=O)NC(=O)c1coc(-c2ccccc2O)n1)C(C)C(=O)NC1CCCCNC1=O (stereo not given) [NOCARDIMICIN C]	–
